# According to PubChem BioAssay:
# Active and inactive are the calls of the source. Rule as the data show it, unless noted: active = inhibition above about 31%; inactive = the rest.
# Tests used:
# [1] = HUVEC growth inhibition – cell-based, human, primary screen (AID 575;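 active = viability at or below 30% in both replicate assays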;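 also: 100% = median of untreated cell wells with 0.1% DMSO on each plate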); details: HUVEC proliferation, CellTiter-Glo luminescence, 72 h; at 10 µM; stronger effect = lower value
# Summary of the method: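 Test system: primary human umbilical vein endothelial cells; medium: endothelial basal medium with 2% FBS plus growth supplements; dosing: 10 µM compound only; times: 72 h treatment at 37 °C; signal: CTG luminescence; read-out: % viability relative to median vehicle-well signal on each plate; control set: vehicle and MePR control wells; plate: 384-well, collagen-coated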
# [2] = H69AR cell proliferation blockers – human, duplicate replicates, primary screen (AID 580;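 active = viability at or under a set limit in both replicates, limit being median viability minus 3 SD, cut at about 48% in these data, passing the limit was not always enough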;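 also: 100% = mean luminescence of untreated wells and 0% = no signal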); details: H69AR lung tumor cells viability, ATP luminescence, 72 h; at 10 µM; stronger effect = lower value
# [3] = MRP1 drug-resistance reversers in H69AR cells – cell-based, doxorubicin co-treatment, pilot screen (AID 601;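 active = viability loss from added drug above about 55%, and viability with drug at most 40%, in both replicates, limit read from the data, passing the limit was not always enough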); details: CellTiter-Glo, 72 h, at 10 µM; for differential viability (reversal): stronger effect = higher value
# [4] = yeast transport mutant growth inhibition pilot in 384-well plates, post-Golgi transport modulator project (AID 636); details: absorbance 615 nm, about 18 h, stronger effect = higher value
# [5] = growth suppression of yeast trafficking mutant, preliminary HTS, modulators of trafficking downstream of Golgi apparatus project, 1536-format plate, OD 615 nm (AID 637; in the data active = inhibition above about 30%); details: yeast transport mutant growth, absorbance 615 nm, 18 h; stronger effect = higher value
# [6] = H69AR cells + 2 uM doxorubicin, measured here: viability with 2 uM doxorubicin, stronger effect = lower value
# [7] = H69AR cells, compound alone cytotoxicity
SMILES,viability [1],viability [2],differential viability (reversal) ([3]; H69AR cells + 2 uM doxorubicin),"viability [3, 6]","viability [3, 7]",inhibition [4],inhibition [5]
Cn1c(=O)c(=O)n(C)c2cc(S(=O)(=O)Nc3ccc4c(c3)OCCO4)ccc21,99.5% (inactive),94.9% (inactive),6.65% (inactive),88.2%,94.9%,-0.67% (inactive),8.41% (inactive)
Cc1cccc(NC(=O)CN(C)S(=O)(=O)c2ccccc2)n1,107% (inactive),95.2% (inactive),9.79% (inactive),85.4%,95.2%,-6.18% (inactive),2.54% (inactive)
CC1CCN(C(=O)c2cc(-c3ccc(Cl)c(Cl)c3)on2)CC1,77.1% (inactive),90.7% (inactive),10.5% (inactive),80.2%,90.7%,-2.11% (inactive),0.95% (inactive)
COc1cccc(Oc2ccc(N)cc2)c1,74.9% (inactive),74.8% (inactive),-6.83% (inactive),81.7%,74.8%,0% (inactive),-3.33% (inactive)
CC(C)(CSc1nncn1N)NS(=O)(=O)c1ccc(Cl)cc1,91.9% (inactive),98.3% (inactive),1.6% (inactive),96.7%,98.3%,-2.27% (inactive),-0.79% (inactive)
CN1CCCC(OC(=O)c2ccc3c(c2)OCCO3)C1 (configuration not stated),103% (inactive),106% (inactive),19.1% (inactive),86.7%,106%,-4.4% (inactive),-2.06% (inactive)
COc1ccc(C2C(C#N)=C(N)Oc3cc4c(cc32)OCO4)cc1 (configuration not stated),53.4% (inactive),32.8% (active),-49.4% (inactive),82.2%,32.8%,-5.07% (inactive),-1.11% (inactive)
CSc1ccccc1NC(=O)CN(Cc1ccccc1)S(C)(=O)=O,82.7% (inactive),93.1% (inactive),7.95% (inactive),85.2%,93.1%,-0.78% (inactive),10.6% (inactive)
CC(=O)Nc1ccc(S(=O)(=O)N2CCSC2c2ccccc2)cc1 (configuration not stated),99.6% (inactive),91.5% (inactive),5.05% (inactive),86.4%,91.5%,-1.82% (inactive),0.32% (inactive)
COC(=O)Cn1c(=O)c2c(nc(Br)n2CC(=O)OC)n(C)c1=O,91.6% (inactive),86.5% (inactive),6.83% (inactive),79.7%,86.5%,-4.53% (inactive),-0.79% (inactive)
CCSC1=C(C#N)C(c2cccc(OC)c2)CC(=O)N1 (configuration not stated),85.5% (inactive),101% (inactive),8.71% (inactive),92.6%,101%,0.53% (inactive),-1.9% (inactive)
O=C(Cc1ccccc1)Nc1nnc(-c2cccs2)s1,96.8% (inactive),61.1% (inactive),-6.04% (inactive),67.1%,61.1%,-2.99% (inactive),3.02% (inactive)
Cc1nc(C)c(C(=O)OCC(=O)N2CCN(c3ccccc3)CC2)s1,108% (inactive),95.8% (inactive),7.64% (inactive),88.1%,95.8%,-4.55% (inactive),4.29% (inactive)
COc1ccc(Cn2nnnc2C(c2ccncc2)N2CCOCC2)cc1 (configuration not stated),90.4% (inactive),94.7% (inactive),3.26% (inactive),91.4%,94.7%,0.78% (inactive),0.95% (inactive)
CCCOc1ccc(N2C(=O)CC(SCCN)C2=O)cc1 (configuration not stated),88.2% (inactive),108% (inactive),8.12% (inactive),100%,108%,-5.47% (inactive),-3.02% (inactive)
c1ccc(OCCOc2ncnc3sccc23)cc1,100% (inactive),98.7% (inactive),7% (inactive),91.7%,98.7%,-0.26% (inactive),-1.75% (inactive)
O=C(CN1C(=O)COc2ccccc21)NCCN1CCc2ccccc2C1,79.1% (inactive),92.9% (inactive),-3.52% (inactive),96.4%,92.9%,-4.68% (inactive),-1.59% (inactive)
CCOc1ccccc1-n1c(SCC(=O)NC(C)CC)nnc1-c1ccoc1C (configuration not stated),82.5% (inactive),88.7% (inactive),9.12% (inactive),79.6%,88.7%,-6% (inactive),-1.75% (inactive)
O=S1(=O)C=CC(Nc2cccc(Cl)c2)C1 (configuration not stated),76.3% (inactive),65.7% (inactive),-0.23% (inactive),65.9%,65.7%,-3.68% (inactive),4.29% (inactive)
Cc1cc(C(F)(F)F)nc(SCC(=O)NC2=NC(=O)C(C)S2)n1 (configuration not stated),96% (inactive),100% (inactive),16.8% (inactive),83.6%,100%,-2.27% (inactive),-7.3% (inactive)
CCc1c(C)nc(N)n2c(SCC(=O)N3CCCc4ccccc43)nnc12,107% (inactive),100% (inactive),11.3% (inactive),89.1%,100%,-3.29% (inactive),-0.32% (inactive)

SMILES,viability [1],viability [2],differential viability (reversal) ([3]; H69AR cells + 2 uM doxorubicin),"viability [3, 6]","viability [3, 7]",inhibition [4],inhibition [5]
COCCn1c(N)c(C(=O)Nc2sc3c(c2C(=O)OC)CCCC3)c2nc3ccccc3nc21,82.6% (inactive),92.3% (inactive),-0.35% (inactive),92.7%,92.3%,-4.42% (inactive),3.65% (inactive)
O=C(c1ccc(-c2ccccc2)cc1)N1CCC(C(=O)N2CCCC2)CC1,97.3% (inactive),104% (inactive),12.4% (inactive),91.4%,104%,-6.67% (inactive),5.71% (inactive)
O=C1CC(C(=O)Nc2ccc(Br)cc2)C2(CCCC2)O1 (configuration not stated),109% (inactive),101% (inactive),8.19% (inactive),93.1%,101%,-4% (inactive),-1.75% (inactive)
COC(=O)c1cccc(NC(=O)CSc2nnc(COc3ccccc3)n2C)c1,102% (inactive),101% (inactive),13.7% (inactive),87%,101%,-4.27% (inactive),2.22% (inactive)
CC(C)OC(=O)CSc1nnc(-c2ccccn2)n1-c1ccccc1,87.3% (inactive),92.1% (inactive),-2.68% (inactive),94.8%,92.1%,-1.87% (inactive),-9.52% (inactive)
COc1ccc(NC(=O)COc2ccccc2)c(OC)c1,111% (inactive),104% (inactive),23.1% (inactive),81%,104%,-5.6% (inactive),0.16% (inactive)
CCCn1c(SCC(=O)Nc2ccccc2C(=O)OCC)nc2c1c(=O)n(C)c(=O)n2C,102% (inactive),95.7% (inactive),2.55% (inactive),93.1%,95.7%,-8% (inactive),-3.02% (inactive)
CCc1nnc(NC(=O)CSc2nnc(Cc3ccccc3)n2-c2ccc(OC)cc2)s1,92.9% (inactive),84.6% (inactive),-6.38% (inactive),90.9%,84.6%,-5.79% (inactive),-0.63% (inactive)
Cn1c(=O)c(=O)n(C)c2cc(S(=O)(=O)N3CCCCC3)ccc21,111% (inactive),100% (inactive),16.1% (inactive),84.3%,100%,-3.07% (inactive),0.16% (inactive)
O=C(NCc1ccc(F)cc1)c1cc(-c2ccco2)on1,93.4% (inactive),92.5% (inactive),-8.09% (inactive),101%,92.5%,-2.89% (inactive),-5.56% (inactive)
CCCCc1cc(=O)oc2c(CN3CCCC3)c(O)c(Cl)cc12,98.2% (inactive),96.6% (inactive),3.32% (inactive),93.3%,96.6%,-3.16% (inactive),3.33% (inactive)
CC(C)(C)NC(=O)CN(C(=O)CS(=O)CC(=O)Nc1ccc(F)cc1)c1ccc(Cl)cc1 (configuration not stated),95.2% (inactive),98.9% (inactive),10.3% (inactive),88.6%,98.9%,-4.53% (inactive),21.9% (inactive)
C=CCn1c(Br)nc2c1c(=O)[nH]c(=O)n2C,97.7% (inactive),85.1% (inactive),6.37% (inactive),78.7%,85.1%,-6.93% (inactive),3.33% (inactive)
CN(C)S(=O)(=O)n1cnc(-c2ccccc2)c1-c1ccccc1,99.8% (inactive),98.3% (inactive),-3.79% (inactive),102%,98.3%,-1.32% (inactive),-2.86% (inactive)
CS(=O)(=O)Nc1ccc(C(=O)NCc2ccc3c(c2)OCO3)cc1,92.2% (inactive),96.2% (inactive),0.675% (inactive),95.5%,96.2%,-8.29% (inactive),-1.9% (inactive)
Nc1nnc(Cc2ccc(Cl)cc2)s1,115% (inactive),102% (inactive),15.6% (inactive),86.3%,102%,-6.18% (inactive),3.49% (inactive)
COc1ccc(-c2nn3c(-c4cccc(C)c4)nnc3s2)cc1OC,51.1% (inactive),35.2% (active),-44% (inactive),79.2%,35.2%,-0.4% (inactive),-4.13% (inactive)
O=C(O)c1cnn2c1NC(c1ccc(F)cc1)CC2C(F)(F)F (configuration not stated),90.8% (inactive),97.6% (inactive),9.29% (inactive),88.3%,97.6%,-6.32% (inactive),4.92% (inactive)
CCOc1ccc(NC(=O)c2ccncc2)cc1,112% (inactive),99.9% (inactive),11.4% (inactive),88.5%,99.9%,-2.89% (inactive),-0.63% (inactive)
COc1ccc(-c2nnc(-c3ccc(N)cc3)o2)cc1,95.9% (inactive),88.3% (inactive),-2.75% (inactive),91.1%,88.3%,-4.13% (inactive),3.81% (inactive)
